Experimental data as given in ChEMBL document CHEMBL1156597, “Structure-activity relationship of kahalalide F synthetic analogues” (J Med Chem, 2008).

Key:
[1] = Cytotoxicity against human HeLa-APL cells after 48 hrs by SRB assay; format: functional
In short: (§1)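 Cells grown in RPMI 1640 with 10% FBS and penicillin/streptomycin at 37 °C and 5% CO₂, trypsinized, then seeded at 5 × 10³/well. After 18 h drug-free attachment, samples in DMSO/EtOH/PBS (0.5:0.5:99) were added for 48 h continuous exposure. Cells were fixed with cold TCA (1 h, 4 °C) and stained with SRB (10 min). Tris-solubilized stain read at 490 nm. Triplicate wells, mean ± SD; GI₅₀ derived.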

SK-BR-3 = experiment: Cytotoxicity against human SKBR3 cells after 48 hrs by SRB assay; format: functional; conditions: SK-BR-3, 48 h; for CC50: read-out: LC50 (the source's name); for GI50: read-out: GI50; in short: as §1
[2] = Cytotoxicity against human IGROV cells after 48 hrs by SRB assay; format: functional; conditions: for CC50: read-out: LC50 (the source's name); in short: as §1
[3] = Cytotoxicity against human IGROV-ET cells after 48 hrs by SRB assay; format: functional; conditions: for CC50: read-out: LC50 (the source's name); in short: as §1
PANC-1 = experiment: Cytotoxicity against human PANC1 cells after 48 hrs by SRB assay; format: functional; conditions: PANC-1, 48 h; for CC50: read-out: LC50 (the source's name); in short: as §1
DU-145 = experiment: Cytotoxicity against human DU145 cells after 48 hrs by SRB assay; format: functional, cell-based; conditions: Homo sapiens, DU-145, 48 h; for CC50: read-out: LC50 (the source's name); for GI50: read-out: GI50; in short: as §1
HT-29 = experiment: Cytotoxicity against human HT29 cells after 48 hrs by SRB assay; format: functional, cell-based; conditions: Homo sapiens, HT-29, 48 h; for CC50: read-out: LC50 (the source's name); in short: as §1
LNCaP = experiment: Cytotoxicity against human LNcaP cells after 48 hrs by SRB assay; format: functional; conditions: for CC50: read-out: LC50 (the source's name); in short: as §1
K562 = experiment: Cytotoxicity against human K562 cells after 48 hrs by SRB assay; format: functional; conditions: K562, 48 h; for CC50: read-out: LC50 (the source's name); in short: as §1
SK-MEL-28 = experiment: Cytotoxicity against human SK-MEL-28 cells after 48 hrs by SRB assay; format: functional, cell-based; conditions: Homo sapiens, SK-MEL-28, 48 h; for CC50: read-out: LC50 (the source's name); in short: as §1
A549 = experiment: Cytotoxicity against human A549 cells after 48 hrs by SRB assay; format: functional, cell-based; conditions: Homo sapiens, A549, 48 h; in short: as §1
LoVo = experiment: Cytotoxicity against human LoVo cells after 48 hrs by SRB assay; format: functional; conditions: for CC50: read-out: LC50 (the source's name)
HeLa = experiment: Cytotoxicity against human HeLa cells after 48 hrs by SRB assay; format: functional; conditions: for CC50: read-out: LC50 (the source's name); in short: as §1

| Compound | LC50 (concentration giving 50% net cell kill) [1] | CC50 (SK-BR-3) | CC50 [2] | CC50 [3] | CC50 (PANC-1) | CC50 (DU-145) | CC50 (HT-29) | GI50 (LNCaP) | TGI (LNCaP) | CC50 (LNCaP) | CC50 (K562) | CC50 (SK-MEL-28) | LC50 (A549) | CC50 (LoVo) | CC50 (HeLa) | GI50 (SK-MEL-28; read-out: GI50) | GI50 (A549; read-out: GI50) | GI50 [1] | TGI [1] | TGI (SK-BR-3) | also measured |
| --- | --- | --- | --- | --- | --- | --- | --- | --- | --- | --- | --- | --- | --- | --- | --- | --- | --- | --- | --- | --- | --- |
| C/C=C1\NC(=O)[C@H](Cc2ccccc2)NC(=O)[C@@H](C(C)C)NC(=O)[C@@H]([C@H](C)CC)NC(=O)[C@H](NC(=O)[C@H](NC(=O)[C@H](CCCN)NC(=O)[C@H]2CCCN2C(=O)[C@H](NC(=O)[C@@H](NC(=O)[C@@H](NC(=O)[C@H](NC(=O)CCCNC(=N)N)C(C)C)[C@@H](C)O)C(C)C)C(C)C)[C@H](C)CC)[C@H](C)OC(=O)[C@H](C(C)C)NC1=O | 1310 nM | 2750 nM | 624 nM | 695 nM | 2510 nM | 1630 nM | 877 nM | 3930 nM | 3200 nM | 1520 nM | 2410 nM | 1430 nM | 1890 nM | 4740 nM | 1030 nM | – | – | – | – | – | – |
| C/C=C1\NC(=O)[C@H](Cc2ccccc2)NC(=O)[C@@H](C(C)C)NC(=O)[C@@H]([C@H](C)CC)NC(=O)[C@H](NC(=O)[C@H](NC(=O)[C@H](CCCN)NC(=O)[C@H]2CCCN2C(=O)[C@H](NC(=O)[C@@H](NC(=O)[C@@H](NC(=O)[C@H](NC(=O)CCCCCCCCCCCCCCCCCCC)C(C)C)[C@@H](C)O)C(C)C)C(C)C)[C@H](C)CC)[C@H](C)OC(=O)[C@H](C(C)C)NC1=O | 2030 nM | 865 nM | 1230 nM | 1210 nM | 423 nM | 2030 nM | 877 nM | – | – | 296 nM | 910 nM | 432 nM | 383 nM | 960 nM | 477 nM | 1890 nM | 1880 nM | – | – | – | GI50 (SK-MEL-28): 905 nM; GI50 (A549): 850 nM |
| C/C=C1\NC(=O)[C@H](Cc2ccccc2)NC(=O)[C@@H](C(C)C)NC(=O)[C@@H]([C@H](C)CC)NC(=O)[C@H](NC(=O)[C@H](NC(=O)[C@H](CCCN)NC(=O)[C@H]2CCCN2C(=O)[C@H](NC(=O)[C@H](NC(=O)[C@@H](NC(=O)[C@H](NC(=O)CCCC(C)C)C(C)C)[C@@H](C)O)C(C)C)C(C)C)[C@H](C)CC)[C@H](C)OC(=O)[C@H](C(C)C)NC1=O | 1320 nM | 2310 nM | 631 nM | 702 nM | 2530 nM | 1650 nM | 886 nM | 2440 nM | 3230 nM | 1540 nM | 2430 nM | 1440 nM | 1910 nM | 3110 nM | 1040 nM | – | 5090 nM | 3400 nM | 3040 nM | 3230 nM | GI50 (SK-BR-3): 3690 nM; GI50 (PANC-1): 4430 nM; TGI (PANC-1): 4920 nM; TGI (DU-145): 3800 nM; GI50 (DU-145): 3130 nM; GI50 (HT-29): 4840 nM; TGI (HT-29): 3930 nM; GI50 (K562): 4290 nM; TGI (K562): 4830 nM; TGI (A549): 4230 nM; GI50 (LoVo): 3310 nM; TGI (LoVo): 3210 nM |
| C/C=C1\NC(=O)[C@H](Cc2ccccc2)NC(=O)[C@@H](C(C)C)NC(=O)[C@@H]([C@H](C)CC)NC(=O)[C@H](NC(=O)[C@H](NC(=O)[C@H](CCCN)NC(=O)[C@H]2CCCN2C(=O)[C@H](NC(=O)[C@H](C)NC(=O)[C@@H](NC(=O)[C@H](NC(=O)CCCC(C)C)C(C)C)[C@@H](C)O)C(C)C)[C@H](C)CC)[C@H](C)OC(=O)[C@H](C(C)C)NC1=O | 1350 nM | 2170 nM | 533 nM | 599 nM | 2580 nM | 1680 nM | 665 nM | 2800 nM | 3300 nM | 1570 nM | 2480 nM | 1470 nM | 1940 nM | 2990 nM | 1060 nM | 3450 nM | 3730 nM | 3270 nM | 3100 nM | 2960 nM | GI50 (SK-BR-3): 3250 nM; GI50 [2]: 934 nM; GI50 ([2]; read-out: GI50): 2000 nM; GI50 [3]: 863 nM; GI50 ([3]; read-out: GI50): 1250 nM; TGI (DU-145): 3870 nM; GI50 (DU-145): 3900 nM; GI50 (K562): 4320 nM; TGI (K562): 4930 nM; TGI (SK-MEL-28): 3070 nM; TGI (A549): 4310 nM; GI50 (LoVo): 2680 nM; TGI (LoVo): 2830 nM; GI50 (HeLa): 3100 nM; TGI (HeLa): 2830 nM |
| C/C=C1\NC(=O)[C@H](Cc2ccccc2)NC(=O)[C@@H](C(C)C)NC(=O)[C@@H]([C@H](C)CC)NC(=O)[C@H](NC(=O)[C@H](NC(=O)[C@H](CCCN)NC(=O)[C@H]2CCCN2C(=O)[C@H](NC(=O)[C@@H](NC(=O)[C@@H](NC(=O)[C@@H](Cc2ccccc2)NC(=O)CCCC(C)C)[C@@H](C)O)C(C)C)C(C)C)[C@H](C)CC)[C@H](C)OC(=O)[C@H](C(C)C)NC1=O | 1280 nM | 1670 nM | 449 nM | 680 nM | 2450 nM | 1600 nM | 5590 nM | 2280 nM | 3130 nM | 1490 nM | 2360 nM | 1400 nM | 1840 nM | 2800 nM | 1010 nM | 2640 nM | 2650 nM | 179 nM | 1700 nM | 2190 nM | GI50 (SK-BR-3): 2340 nM; GI50 [2]: 862 nM; GI50 ([2]; read-out: GI50): 2010 nM; TGI [3]: 1730 nM; GI50 ([3]; read-out: GI50): 2240 nM; GI50 (PANC-1): 5440 nM; TGI (PANC-1): 4760 nM; TGI (DU-145): 3680 nM; GI50 (DU-145): 3900 nM; GI50 (K562): 3400 nM; TGI (K562): 4680 nM; TGI (SK-MEL-28): 2920 nM; TGI (A549): 2750 nM; GI50 (LoVo): 2620 nM; TGI (LoVo): 2710 nM; GI50 (HeLa): 2210 nM; TGI (HeLa): 2690 nM |
